Measured values published in ChEMBL document CHEMBL1126044, “Affinity of human growth hormone-releasing factor (1-29)NH2 analogues for GRF binding sites in rat adenopituitary” (J Med Chem, 1992).

Experiments:
[1] = target: T1, Growth hormone-releasing hormone receptor (Rattus norvegicus) (UniProt Q02644); experiment: Relative affinity compared to hGRF(1-29)NH2; type: functional
T1 sequence (whole entry): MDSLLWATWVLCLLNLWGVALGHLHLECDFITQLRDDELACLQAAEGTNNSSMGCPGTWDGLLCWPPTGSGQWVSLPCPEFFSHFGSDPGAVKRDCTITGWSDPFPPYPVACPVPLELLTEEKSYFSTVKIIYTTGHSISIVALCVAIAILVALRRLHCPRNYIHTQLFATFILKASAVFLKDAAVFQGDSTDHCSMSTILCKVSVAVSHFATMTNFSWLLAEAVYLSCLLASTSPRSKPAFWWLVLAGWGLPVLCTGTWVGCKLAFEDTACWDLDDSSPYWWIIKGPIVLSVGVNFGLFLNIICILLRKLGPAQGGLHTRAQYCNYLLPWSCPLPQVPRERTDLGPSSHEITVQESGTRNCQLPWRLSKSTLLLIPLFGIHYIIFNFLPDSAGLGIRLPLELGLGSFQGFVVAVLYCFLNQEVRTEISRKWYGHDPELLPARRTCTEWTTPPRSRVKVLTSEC
Summary of the method: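 Radioligand competition in rat anterior pituitary homogenate using [125I-Tyr10]hGRF(1-44)NH2 at 35–50 pM and peptides at 0–1000 nM, 60 min at 23 °C. Relative affinity is the binding IC50 expressed as a percentage relative to hGRF(1-29)NH2.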

[2] = target: T2, Growth hormone-releasing hormone receptor (Rattus norvegicus, UniProt Q02644); experiment: Compound was tested to Inhibit [125I]-Growth hormone-releasing factor in rat adenopituitary homogenates
T2 sequence (Q02644 whole entry): T1 sequence (whole entry)
Summary of the method: (§1)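 Anterior pituitaries from 2-month-old male Sprague-Dawley rats homogenized in ice-cold 50 mM Tris-HCl pH 7.4 with 5 mM MgCl2, 5 mM EDTA. Homogenate (70–75 µg protein) incubated with 35–50 pM [125I-Tyr10]hGRF(1-44)NH2 and peptide at 0–1000 nM in Tris-HCl buffer pH 7.4 with 5 mM EDTA, 5 mM MgCl2, 0.42% BSA, 60 min at 23 °C. Nonspecific binding defined with 2.4 µM rGRF(1-29)NH2. Bound fraction separated by centrifugation and gamma-counted. IC50 fitted with LIGAND. Mean ± SEM of three experiments, each in duplicate or triplicate.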

[3] = organism: Rattus norvegicus; experiment: Residual concentration after 60 min incubation with pituitary homogenates, in the binding assay conditions, by quantitative HPLC method; type: functional
Summary of the method: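 Peptide at 10 µM incubated with rat pituitary homogenate (150 µg protein/100 µL) in binding-assay conditions at 23 °C for 0 and 60 min. Reaction stopped with cold 50 mM phosphate pH 0.8 and centrifugation. Controls without homogenate accounted for adsorption. Remaining peptide measured by C18 HPLC (0.01% TFA/acetonitrile gradient, UV 214 nm) and peak-area integration.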

[4] = target: T2, Growth hormone-releasing hormone receptor; experiment: Compound was tested to Inhibit [125I]GRF in rat adenopituitary homogenates; summary of the method: as §1

Compound | Activity [1] [%] | IC50 [2] [nM] | Residual peptide remaining after 60 min [3] [%] | IC50 [4] [nM]
H-DAIFTNSYRKVLAQLSARKLLQDIMSR-NH2 | 1.8 | 311 | 93 | 
H-YADAIFTNSYRKVLGLSARKLLQDIMSR-NH2 |  |  |  | > 1000
H-YADAIFTNSYRKGQLSARKLLQDIMSR-NH2 |  |  |  | > 1000
H-YADAIFTNSYRKVLGLLQDIMSR-NH2 |  |  |  | > 1000

Second part, the compound after the results:

Activity [1] [%] | IC50 [2] [nM] | Residual peptide remaining after 60 min [3] [%] | IC50 [4] [nM] | Compound
0.6 |  |  | 1000 | H-YADAIFTNSYRKVLGQLSLLQDIMSR-NH2
 |  |  | > 1000 | H-YADAIFTNSYRKQLSARKLLQDIMSR-NH2
26 | 21.6 | 100 |  | CC[C@H](C)[C@H](NC(=O)[C@H](C)NC(=O)[C@H](CC(=O)O)NC(=O)[C@H](C)NC(=O)[C@H](Cc1ccc(O)cc1)NC(=O)CCCCCCCN)C(=O)N[C@@H](Cc1ccccc1)C(=O)N[C@H](C(=O)N[C@@H](CC(N)=O)C(=O)N[C@@H](CO)C(=O)N[C@@H](Cc1ccc(O)cc1)C(=O)N[C@@H](CCCN=C(N)N)C(=O)N[C@@H](CCCCN)C(=O)N[C@H](C(=O)N[C@@H](CC(C)C)C(=O)NCC(=O)N[C@@H](CCC(N)=O)C(=O)N[C@@H](CC(C)C)C(=O)N[C@@H](CO)C(=O)N[C@@H](C)C(=O)N[C@@H](CCCN=C(N)N)C(=O)N[C@@H](CCCCN)C(=O)N[C@@H](CC(C)C)C(=O)N[C@@H](CC(C)C)C(=O)N[C@@H](CCC(N)=O)C(=O)N[C@@H](CC(=O)O)C(=O)N[C@H](C(=O)N[C@@H](CCSC)C(=O)N[C@@H](CO)C(=O)N[C@@H](CCCN=C(N)N)C(N)=O)[C@@H](C)CC)C(C)C)[C@@H](C)O
